Data reported in ChEMBL document CHEMBL3102784, “Salicylanilide diethyl phosphates: synthesis, antimicrobial activity and cytotoxicity” (Bioorg Med Chem, 2014).
Values after ≈ are worked out from the molar mass of the structure shown. Active and inactive are the calls of the source. The calls are words filed in the database; no cut-off is given here.

How the values were obtained:
[1] = test system: Trichophyton mentagrophytes; test: Antifungal activity against Trichophyton mentagrophytes 445 after 72 hrs by broth microdilution method; type: functional; details: Trichophyton mentagrophytes, 445, 72 h
Method in brief: (§1)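 Filamentous dermatophyte tested by broth microdilution in RPMI 1640 with glutamine, fluconazole as reference. Value expressed as IC50 relative to growth control. Read at 72 and 120 h.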

Trichosporon asahii [2] = test: Antifungal activity against Trichosporon asahii 1188 after 24 hrs by broth microdilution method; type: functional; details: Trichosporon asahii, 1188, 24 h
Method in brief: (§2)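 Broth microdilution in RPMI 1640 with glutamine, fluconazole as reference. For yeasts, MIC is ≥80% growth reduction (IC80) versus control. For filamentous fungi, the value is expressed as IC50. Readings at 24 and 48 h.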

Aspergillus fumigatus [3] = test: Antifungal activity against Aspergillus fumigatus 231 after 24 hrs by broth microdilution method; type: functional; details: Aspergillus fumigatus, 231, 24 h; method in brief: as §2
Staphylococcus aureus [4] = test: Antibacterial activity against Staphylococcus aureus CCM 4516/08 after 24 hrs by broth microdilution method; type: functional; details: CCM 4516/08, 24 h
Method in brief: (§3)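 Broth microdilution in Mueller–Hinton broth, compounds dissolved in DMSO, tested over a dilution series from 500 downward. MIC taken as ≥95% growth reduction (IC95) versus drug-free control. Benzylpenicillin comparator. Readings at 24 and 48 h.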

Pichia kudriavzevii [5] = test: Antifungal activity against Candida krusei E28 after 24 hrs by broth microdilution method; type: functional; details: E28, 24 h; method in brief: as §2
Mycobacterium avium [6] = test: Antimycobacterial activity against isoniazid, rifampicin, ethambutol and ofloxacin-resistant Mycobacterium avium My 330/88 after 14 days; type: functional; details: My 330/88, 336 h
Method in brief: (§4)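 Micromethod MIC in Šula's semisynthetic medium at 37 °C. Compounds added in DMSO at 1000 down to 0.032 µmol/L. Isoniazid standard in sterile water at 0.5–250 µmol/L. Inocula: H37Rv 10^3, M. avium 10^5, M. kansasii 10^4. Read at 14 and 21 d, plus 7 d for M. kansasii.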

Mycobacterium kansasii [7] = test: Antimycobacterial activity against Mycobacterium kansasii My 235/80 after 7 days; type: functional; details: My 235/80, 168 h; method in brief: as §4
Staphylococcus aureus [8] = test: Antibacterial activity against Staphylococcus aureus CCM 4516/08 after 48 hrs by broth microdilution method; type: functional; details: CCM 4516/08, 48 h; method in brief: as §3
Staphylococcus aureus [9] = test: Antibacterial activity against methicillin-resistant Staphylococcus aureus H 5996/08 after 48 hrs by broth microdilution method; type: functional; details: H 5996/08, 48 h; method in brief: as §3
Mycobacterium kansasii [10] = test: Antimycobacterial activity against Mycobacterium kansasii 6509/96 after 14 days; type: functional; details: 6509/96, 336 h; method in brief: as §4
Mycobacterium avium [11] = test: Antimycobacterial activity against isoniazid, rifampicin, ethambutol and ofloxacin-resistant Mycobacterium avium My 330/88 after 21 days; type: functional; details: My 330/88, 504 h; method in brief: as §4
Lichtheimia corymbifera [12] = test: Antifungal activity against Absidia corymbifera 272 after 48 hrs by broth microdilution method; type: functional; details: Lichtheimia corymbifera, 272, 48 h; method in brief: as §2
Klebsiella pneumoniae [13] = test: Antibacterial activity against ESBL-positive Klebsiella pneumoniae J 14368/08 at 500 micromol/L after 24 to 48 hrs by broth microdilution method; type: functional, organism-based; method in brief: as §3
Pseudomonas aeruginosa = test: Antibacterial activity against Pseudomonas aeruginosa CCM 1961 at 500 micromol/L after 24 to 48 hrs by broth microdilution method; type: functional, organism-based; method in brief: as §3
HepG2 = test: Cytotoxicity against human HepG2 cells after 24 hrs by CellTiter assay; type: cell-based; details: HepG2, 24 h
Method in brief: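 HepG2 cells (passage 27–33) in MEM with 10% FBS, L-glutamine and NEAA, seeded at 1×10^4 per well. Treated next day with compounds at 0.1–100 µM (or 0.1–25 µmol/L), triplicates, <1% DMSO, for 24 h at 37 °C, 5% CO2. MTS reagent added for 2 h, absorbance read at 490 nm. IC50 taken against untreated (100%) and 10% DMSO (0%) controls.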

Trichosporon asahii [14] = test: Antifungal activity against Trichosporon asahii 1188 after 48 hrs by broth microdilution method; type: functional; details: Trichosporon asahii, 1188, 48 h; method in brief: as §2
Nakaseomyces glabratus = test: Antifungal activity against Candida glabrata 20/I at 500 micromol/L after 24 to 48 hrs by broth microdilution method; type: functional, organism-based; method in brief: as §2
Lichtheimia corymbifera [15] = test: Antifungal activity against Absidia corymbifera 272 after 24 hrs by broth microdilution method; type: functional; details: Lichtheimia corymbifera, 272, 24 h; method in brief: as §2
Mycobacterium kansasii [16] = test: Antimycobacterial activity against Mycobacterium kansasii 6509/96 after 21 days; type: functional; details: 6509/96, 504 h; method in brief: as §4
Candida albicans [17] = test: Antifungal activity against Candida albicans ATCC 44859 after 24 hrs by broth microdilution method; type: functional; details: ATCC 44859, 24 h; method in brief: as §2
Pichia kudriavzevii [18] = test: Antifungal activity against Candida krusei E28 after 48 hrs by broth microdilution method; type: functional; details: E28, 48 h; method in brief: as §2
Klebsiella pneumoniae [19] = test: Antibacterial activity against Klebsiella pneumoniae D 11750/08 at 500 micromol/L after 24 to 48 hrs by broth microdilution method; type: functional, organism-based; method in brief: as §3
Candida albicans [20] = test: Antifungal activity against Candida albicans ATCC 44859 after 48 hrs by broth microdilution method; type: functional; details: ATCC 44859, 48 h; method in brief: as §2
Aspergillus fumigatus [21] = test: Antifungal activity against Aspergillus fumigatus 231 after 48 hrs by broth microdilution method; type: functional; details: Aspergillus fumigatus, 231, 48 h; method in brief: as §2
[22] = test system: Mycobacterium tuberculosis; test: Antimycobacterial activity against Mycobacterium tuberculosis H37Rv My 331/88 after 14 days; type: functional; details: H37Rv My 331/88, 336 h; method in brief: as §4
Mycobacterium kansasii [23] = test: Antimycobacterial activity against Mycobacterium kansasii My 235/80 after 21 days; type: functional; details: My 235/80, 504 h; method in brief: as §4
Escherichia coli = test: Antibacterial activity against Escherichia coli CCM 4517 at 500 micromol/L after 24 to 48 hrs by broth microdilution method; type: functional, organism-based; method in brief: as §3
Mycobacterium kansasii [24] = test: Antimycobacterial activity against Mycobacterium kansasii My 235/80 after 14 days; type: functional; details: My 235/80, 336 h; method in brief: as §4
Mycobacterium kansasii [25] = test: Antimycobacterial activity against Mycobacterium kansasii 6509/96 after 7 days; type: functional; details: 6509/96, 168 h; method in brief: as §4
Enterococcus sp. = test: Antibacterial activity against Enterococcus sp. J 14365/08 at 500 micromol/L after 24 to 48 hrs by broth microdilution method; type: functional, organism-based; method in brief: as §3
Staphylococcus aureus [26] = test: Antibacterial activity against methicillin-resistant Staphylococcus aureus H 5996/08 after 24 hrs by broth microdilution method; type: functional; details: H 5996/08, 24 h; method in brief: as §3
Candida tropicalis = test: Antifungal activity against Candida tropicalis 156 at 500 micromol/L after 24 to 48 hrs by broth microdilution method; type: functional, organism-based; method in brief: as §2
[27] = test system: Staphylococcus epidermidis; test: Antibacterial activity against Staphylococcus epidermidis H 6966/08 after 48 hrs by broth microdilution method; type: functional; details: H 6966/08, 48 h; method in brief: as §3
[28] = test system: Staphylococcus epidermidis; test: Antibacterial activity against Staphylococcus epidermidis H 6966/08 after 24 hrs by broth microdilution method; type: functional; details: H 6966/08, 24 h; method in brief: as §3
[29] = test system: Mycobacterium tuberculosis; test: Antimycobacterial activity against Mycobacterium tuberculosis H37Rv My 331/88 after 21 days; type: functional; details: H37Rv My 331/88, 504 h; method in brief: as §4
[30] = test system: Trichophyton mentagrophytes; test: Antifungal activity against Trichophyton mentagrophytes 445 after 120 hrs by broth microdilution method; type: functional; details: Trichophyton mentagrophytes, 445, 120 h; method in brief: as §1

In the case of CCOP(=O)(OCC)Oc1ccc(Cl)cc1C(=O)Nc1cccc(Br)c1, the MIC50 [1] is reported as 15.6 µM (≈ 7.23 µg/mL), the MIC80 (Trichosporon asahii [2]) is reported as over 500 µM and the MIC50 (Aspergillus fumigatus [3]) is reported as over 500 µM. It also gave an MIC95 (Staphylococcus aureus [4]) of 15.6 µM (≈ 7.23 µg/mL), an MIC80 (Pichia kudriavzevii [5]) of over 500 µM and an MIC (Mycobacterium avium [6]) of 16 µM (≈ 7.4 µg/mL). For the same compound, the MIC (Mycobacterium kansasii [7]) was 4 µM (≈ 1.85 µg/mL), the MIC95 (Staphylococcus aureus [8]) was 31.2 µM (≈ 14.5 µg/mL) and the MIC95 (Staphylococcus aureus [9]) was 62.5 µM (≈ 28.9 µg/mL). The MIC (Mycobacterium kansasii [10]) was 8 µM (≈ 3.7 µg/mL), the MIC (Mycobacterium avium [11]) was 16 µM (≈ 7.4 µg/mL) and the MIC50 (Lichtheimia corymbifera [12]) was over 500 µM. The Activity (Klebsiella pneumoniae [13]) was “inactive”, the Activity (Pseudomonas aeruginosa) was “inactive” and the IC50 (HepG2) was 1.81 µM. The MIC80 (Trichosporon asahii [14]) was over 500 µM, the Activity (Nakaseomyces glabratus) was “inactive” and the MIC50 (Lichtheimia corymbifera [15]) was over 500 µM. For the same compound, the MIC (Mycobacterium kansasii [16]) was 8 µM (≈ 3.7 µg/mL), the MIC80 (Candida albicans [17]) was over 500 µM and the MIC80 (Pichia kudriavzevii [18]) was over 500 µM. The Activity (Klebsiella pneumoniae [19]) was “inactive”, the MIC80 (Candida albicans [20]) was over 500 µM and the MIC50 (Aspergillus fumigatus [21]) was over 500 µM. The MIC [22] was 4 µM (≈ 1.85 µg/mL), the MIC (Mycobacterium kansasii [23]) was 8 µM (≈ 3.7 µg/mL) and the Activity (Escherichia coli) was “inactive”. For the same compound, the MIC (Mycobacterium kansasii [24]) was 8 µM (≈ 3.7 µg/mL), the MIC (Mycobacterium kansasii [25]) was 8 µM (≈ 3.7 µg/mL) and the Activity (Enterococcus sp.) was “inactive”. For the same compound, the MIC95 (Staphylococcus aureus [26]) was 31.2 µM (≈ 14.5 µg/mL), the Activity (Candida tropicalis) was “inactive” and the MIC95 [27] was 31.2 µM (≈ 14.5 µg/mL). The MIC95 [28] was 15.6 µM (≈ 7.23 µg/mL), the MIC [29] was 4 µM (≈ 1.85 µg/mL) and the MIC50 [30] was 15.6 µM (≈ 7.23 µg/mL).

With CCOP(=O)(OCC)Oc1ccc(Br)cc1C(=O)Nc1ccc(Cl)cc1 the MIC50 [1] was over 500 µM, the MIC80 (Trichosporon asahii [2]) was over 500 µM and the MIC50 (Aspergillus fumigatus [3]) was over 500 µM. For the same compound, the MIC95 (Staphylococcus aureus [4]) was 500 µM (≈ 231 µg/mL), the MIC80 (Pichia kudriavzevii [5]) was over 500 µM and the MIC (Mycobacterium avium [6]) was 8 µM (≈ 3.7 µg/mL). It also gave an MIC (Mycobacterium kansasii [7]) of 4 µM (≈ 1.85 µg/mL), an MIC95 (Staphylococcus aureus [8]) of over 500 µM and an MIC95 (Staphylococcus aureus [9]) of over 500 µM. The MIC (Mycobacterium kansasii [10]) was 4 µM (≈ 1.85 µg/mL), the MIC (Mycobacterium avium [11]) was 8 µM (≈ 3.7 µg/mL) and the MIC50 (Lichtheimia corymbifera [12]) was over 500 µM. For the same compound, the Activity (Klebsiella pneumoniae [13]) was “inactive”, the Activity (Pseudomonas aeruginosa) was “inactive” and the IC50 (HepG2) was 6.81 µM. For the same compound, the MIC80 (Trichosporon asahii [14]) was over 500 µM, the Activity (Nakaseomyces glabratus) was “inactive” and the MIC50 (Lichtheimia corymbifera [15]) was over 500 µM. For the same compound, the MIC (Mycobacterium kansasii [16]) was 4 µM (≈ 1.85 µg/mL), the MIC80 (Candida albicans [17]) was over 500 µM and the MIC80 (Pichia kudriavzevii [18]) was over 500 µM. The Activity (Klebsiella pneumoniae [19]) was “inactive”, the MIC80 (Candida albicans [20]) was over 500 µM and the MIC50 (Aspergillus fumigatus [21]) was over 500 µM. The MIC [22] was 2 µM (≈ 0.925 µg/mL), the MIC (Mycobacterium kansasii [23]) was 8 µM (≈ 3.7 µg/mL) and the Activity (Escherichia coli) was “inactive”. For the same compound, the MIC (Mycobacterium kansasii [24]) was 4 µM (≈ 1.85 µg/mL), the MIC (Mycobacterium kansasii [25]) was 4 µM (≈ 1.85 µg/mL) and the Activity (Enterococcus sp.) was “inactive”. For the same compound, the MIC95 (Staphylococcus aureus [26]) was 500 µM (≈ 231 µg/mL), the Activity (Candida tropicalis) was “inactive” and the MIC95 [27] was over 500 µM. It also gave an MIC95 [28] of 500 µM (≈ 231 µg/mL), an MIC [29] of 4 µM (≈ 1.85 µg/mL) and an MIC50 [30] of over 500 µM.
